What was measured:
[1] = biological target: MAP kinase-interacting serine/threonine-protein kinase 2 (Homo sapiens) (UniProt Q9HBH9); assay: Inhibition of MKNK2 (unknown origin) at 1 uM relative to control
[2] = biological target: Tyrosine-protein kinase Yes (Homo sapiens) (UniProt P07947); assay: Inhibition of YES1 (unknown origin) at 1 uM relative to control
[3] = AUC (0 to 24 hrs) in Sprague-Dawley rat at 10 mg/kg, po administered via gavage by LC-MS/MS analysis; assay type: ADME, organism-based; parameters: time < 24 hr, dose 10 mg/kg, route oral; settings: in vivo
[4] = biological target: Insulin-like growth factor 1 receptor (Homo sapiens) (UniProt P08069); assay: Inhibition of IGF1R (unknown origin) at 1 uM relative to control
[5] = biological target: Tyrosine-protein kinase JAK2 (Homo sapiens) (UniProt O60674); assay: Inhibition of JAK2 (unknown origin) at 1 uM relative to control
[6] = biological target: AMP-activated protein kinase (AMPK) alpha-1/beta-1/gamma-1 (Homo sapiens) (UniProt P54619+Q9Y478+Q13131); assay: Inhibition of AMPK A1/B1/G1 (unknown origin) at 1 uM relative to control; assay type: protein-complex assay
[7] = biological target: CDK2/Cyclin A2 (Homo sapiens) (UniProt P24941+P20248); assay: Inhibition of CDK2/cyclin A (unknown origin) at 1 uM relative to control; assay type: protein-complex assay
[8] = biological target: Tyrosine-protein kinase Tec (Homo sapiens) (UniProt P42680); assay: Inhibition of TEC (unknown origin) at 1 uM relative to control
NCI-H1975 [9] = assay: In vivo anti tumor activity against human NCI-H1975 cells xenografted in nude C.B-17 SCID mouse model assessed as relative tumor volume at 20 mg/kg, ig for 18 days measured twice a week relative to control; assay type: functional
Outline: (§1)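 C.B-17 SCID mice received s.c. inoculation of 5 × 10^6 H1975 cells. At 100-150 mm3 they were randomized (n = 9 per group) and dosed intragastrically once daily for 18 days, with PBS as the control. Tumors were measured by caliper twice weekly, with V = length × width²/2. RTV = V/V0, and T/C% = treated mean RTV / control mean RTV × 100.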

NCI-H1975 [10] = assay: In vivo anti tumor activity against human NCI-H1975 cells xenografted in nude C.B-17 SCID mouse model assessed as relative tumor volume at 10 mg/kg, ig for 18 days measured twice a week relative to control; assay type: functional; outline: as §1
[11] = biological target: Mast/stem cell growth factor receptor Kit (Homo sapiens) (UniProt P10721); assay: Inhibition of KIT (unknown origin) at 1 uM relative to control
[12] = biological target: Inhibitor of nuclear factor kappa-B kinase subunit beta (Homo sapiens) (UniProt O14920); assay: Inhibition of IKBKB (unknown origin) at 1 uM relative to control
[13] = biological target: Voltage-gated inwardly rectifying potassium channel KCNH2 (Homo sapiens, UniProt Q12809); assay: Inhibition of human ERG expressed in HEK293 cells by lonWorks Quattro analysis; assay type: cell-based
[14] = biological target: Protein kinase C alpha type (Homo sapiens) (UniProt P17252); assay: Inhibition of PRKCA (unknown origin) at 1 uM relative to control
[15] = Intrinsic clearance in dog liver microsomes; assay type: ADME, Canis lupus familiaris, microsome; settings: read-out: CLH
[16] = biological target: Receptor tyrosine-protein kinase erbB-4 (Homo sapiens) (UniProt Q15303); assay: Inhibition of ERBB4 (HER4) (unknown origin) at 1 uM relative to control
NCI-H1975 [17] = assay: In vivo anti tumor activity against human NCI-H1975 cells xenografted in nude C.B-17 SCID mouse model assessed as tumor growth inhibition at 5 mg/kg, ig for 18 days measured twice a week relative to control; assay type: functional; settings: NCI-H1975, po, 432 h, read-out: TGI
Outline: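 H1975 s.c. xenografts (5 × 10^6 cells) were grown in C.B-17 SCID mice and randomized at 100-150 mm3 (n = 9). Mice were dosed intragastrically once daily for 18 days against a PBS control. TGI% = (TWcontrol − TWtreatment)/TWcontrol × 100, where TW is the mean tumor weight on day 18.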

[18] = Oral bioavailability in Sprague-Dawley rat at 10 mg/kg administered via gavage after 24 hrs by LC-MS/MS analysis; assay type: ADME, organism-based; settings: in vivo
Outline: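 Male Sprague-Dawley rats (200-240 g) received 1 mg/kg by tail-vein injection in 2% DMSO, 20% PEG400 and 78% buffered saline, or 10 mg/kg by oral gavage in 0.5% methylcellulose. Orbital sinus blood was drawn into heparinized tubes at 2, 5, 15 and 30 min and at 1, 2, 4, 8, 12 and 24 h, then centrifuged. Plasma was measured by LC/MS/MS in SRM mode, with non-compartmental analysis.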

[19] = Half life in Sprague-Dawley rat at 1 mg/kg, iv by LC-MS/MS analysis; assay type: ADME, organism-based; settings: in vivo
Outline: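 Male Sprague-Dawley rats (200-240 g) were dosed either by tail vein at 1 mg/kg in 2% DMSO/20% PEG400/78% buffered saline or by oral gavage at 10 mg/kg in 0.5% methylcellulose. Blood was drawn by orbital sinus puncture at 2 min to 24 h into heparin, and plasma was analysed by LC/MS/MS in SRM mode. Parameters came from non-compartmental analysis.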

[20] = Half life in monkey liver microsomes; assay type: ADME, Macaca mulatta, microsome; settings: rhesus monkey
Mus musculus = assay: Toxicity in nude C.B-17 SCID mouse model xenografted with human NCI-H1975 cells assessed as loss of body weight at 5 to 20 mg/kg, ig for 18 days; assay type: organism-based; settings: in vivo, po, 432 h
Outline: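 H1975 xenografts were set up by subcutaneous inoculation of 5 × 10^6 cells into C.B-17 SCID mice. At a mean tumor volume of 100-150 mm3, mice were randomized into groups of n = 9. They were dosed intragastrically once daily for 18 days at 5, 10 or 20 mg/kg, given as 0.1 mL/10 g body weight. The control group received PBS, and tumors were caliper-measured twice weekly.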

NCI-H1975 [21] = assay: Antiproliferative activity against human NCI-H1975 cells harboring EGFR L858R/T790M double mutant; assay type: functional, cell-based
Outline: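 A431 was grown in EMEM with 10% FBS; HCC827 and NCI-H1975 were grown in RPMI-1640 with 10% FBS. Cell viability experiments were repeated at least three times.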

[22] = biological target: Tyrosine-protein kinase SYK (Homo sapiens) (UniProt P43405); assay: Inhibition of SYK (unknown origin) at 1 uM relative to control
[23] = biological target: RAC-beta serine/threonine-protein kinase (Homo sapiens) (UniProt P31751); assay: Inhibition of AKT2 (unknown origin) at 1 uM relative to control
[24] = Half life in human liver microsomes; assay type: ADME, microsome
[25] = biological target: Cyclin-dependent kinase 1/cyclin B1 (Homo sapiens) (UniProt P06493+P14635); assay: Inhibition of CDK1/cyclin B (unknown origin) at 1 uM relative to control; assay type: protein-complex assay
[26] = biological target: Tyrosine-protein kinase ABL1 (Homo sapiens) (UniProt P00519); assay: Inhibition of ABL1 (unknown origin) at 1 uM relative to control
[27] = Half life in rat liver microsomes; assay type: ADME, microsome
[28] = biological target: Tyrosine-protein kinase Fes/Fps (Homo sapiens) (UniProt P07332); assay: Inhibition of FES (FPS) (unknown origin) at 1 uM relative to control

Tyrosine-protein kinase JAK2 (Homo sapiens), sequence (O60674 whole entry): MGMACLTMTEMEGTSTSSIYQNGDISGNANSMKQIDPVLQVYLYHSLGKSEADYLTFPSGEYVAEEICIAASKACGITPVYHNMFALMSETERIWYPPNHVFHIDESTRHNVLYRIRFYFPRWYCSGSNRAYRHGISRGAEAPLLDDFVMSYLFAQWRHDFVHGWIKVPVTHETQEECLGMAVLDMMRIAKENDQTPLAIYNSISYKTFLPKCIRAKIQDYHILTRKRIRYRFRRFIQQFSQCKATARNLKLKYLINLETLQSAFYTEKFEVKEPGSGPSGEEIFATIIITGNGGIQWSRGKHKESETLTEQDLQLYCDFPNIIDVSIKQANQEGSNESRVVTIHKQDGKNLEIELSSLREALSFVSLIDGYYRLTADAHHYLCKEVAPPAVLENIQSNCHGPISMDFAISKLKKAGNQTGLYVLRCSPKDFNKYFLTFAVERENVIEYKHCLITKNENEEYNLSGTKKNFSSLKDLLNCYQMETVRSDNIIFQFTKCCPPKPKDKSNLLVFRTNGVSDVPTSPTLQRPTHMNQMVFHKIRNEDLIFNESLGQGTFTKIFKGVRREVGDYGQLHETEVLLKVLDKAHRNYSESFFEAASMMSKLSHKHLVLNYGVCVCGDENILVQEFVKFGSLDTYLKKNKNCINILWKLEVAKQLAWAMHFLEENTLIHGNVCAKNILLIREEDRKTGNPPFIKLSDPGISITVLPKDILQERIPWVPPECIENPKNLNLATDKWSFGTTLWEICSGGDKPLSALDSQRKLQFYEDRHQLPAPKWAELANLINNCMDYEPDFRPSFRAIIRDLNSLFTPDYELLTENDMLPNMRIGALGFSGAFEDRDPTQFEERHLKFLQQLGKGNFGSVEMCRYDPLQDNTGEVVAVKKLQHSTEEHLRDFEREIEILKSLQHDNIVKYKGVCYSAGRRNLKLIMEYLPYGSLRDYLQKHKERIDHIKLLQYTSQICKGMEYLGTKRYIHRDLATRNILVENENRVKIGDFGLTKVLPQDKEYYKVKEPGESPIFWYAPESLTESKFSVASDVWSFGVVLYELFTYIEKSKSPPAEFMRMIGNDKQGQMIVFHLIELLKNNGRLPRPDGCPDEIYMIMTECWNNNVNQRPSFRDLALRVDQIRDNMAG
Tyrosine-protein kinase Tec (Homo sapiens), sequence (P42680 whole entry): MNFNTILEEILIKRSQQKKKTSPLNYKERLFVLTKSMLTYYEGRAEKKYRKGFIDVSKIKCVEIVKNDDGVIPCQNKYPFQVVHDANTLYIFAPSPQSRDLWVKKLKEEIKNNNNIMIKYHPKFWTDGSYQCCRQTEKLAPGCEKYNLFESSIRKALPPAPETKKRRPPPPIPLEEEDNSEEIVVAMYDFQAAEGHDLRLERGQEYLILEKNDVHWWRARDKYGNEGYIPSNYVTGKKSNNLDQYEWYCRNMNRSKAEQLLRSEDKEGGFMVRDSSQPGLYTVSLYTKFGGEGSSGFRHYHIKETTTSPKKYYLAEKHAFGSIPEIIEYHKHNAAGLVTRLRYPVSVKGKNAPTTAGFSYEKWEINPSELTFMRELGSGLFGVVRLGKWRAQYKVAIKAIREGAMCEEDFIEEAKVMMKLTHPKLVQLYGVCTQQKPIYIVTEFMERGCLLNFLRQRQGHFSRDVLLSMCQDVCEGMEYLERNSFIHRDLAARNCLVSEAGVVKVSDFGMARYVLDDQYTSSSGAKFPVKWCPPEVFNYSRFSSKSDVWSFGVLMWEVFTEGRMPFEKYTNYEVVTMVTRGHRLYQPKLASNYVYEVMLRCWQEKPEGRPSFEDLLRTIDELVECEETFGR
MAP kinase-interacting serine/threonine-protein kinase 2 (Homo sapiens), sequence (Q9HBH9 whole entry, looked up): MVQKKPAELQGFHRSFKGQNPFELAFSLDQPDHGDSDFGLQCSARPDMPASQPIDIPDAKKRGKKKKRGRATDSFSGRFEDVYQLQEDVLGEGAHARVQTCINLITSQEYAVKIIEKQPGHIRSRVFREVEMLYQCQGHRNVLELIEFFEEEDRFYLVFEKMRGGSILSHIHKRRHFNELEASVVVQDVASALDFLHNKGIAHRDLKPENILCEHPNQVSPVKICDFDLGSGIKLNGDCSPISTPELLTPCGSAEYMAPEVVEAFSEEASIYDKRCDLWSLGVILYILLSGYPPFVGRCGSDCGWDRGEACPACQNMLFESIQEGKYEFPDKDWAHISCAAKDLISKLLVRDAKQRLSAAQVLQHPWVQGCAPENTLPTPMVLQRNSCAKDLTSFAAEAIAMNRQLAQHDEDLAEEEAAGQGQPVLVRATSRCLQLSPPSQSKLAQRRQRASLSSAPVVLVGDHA
Cyclin-dependent kinase 1/cyclin B1 (Homo sapiens), sequence (P06493 whole entry, looked up): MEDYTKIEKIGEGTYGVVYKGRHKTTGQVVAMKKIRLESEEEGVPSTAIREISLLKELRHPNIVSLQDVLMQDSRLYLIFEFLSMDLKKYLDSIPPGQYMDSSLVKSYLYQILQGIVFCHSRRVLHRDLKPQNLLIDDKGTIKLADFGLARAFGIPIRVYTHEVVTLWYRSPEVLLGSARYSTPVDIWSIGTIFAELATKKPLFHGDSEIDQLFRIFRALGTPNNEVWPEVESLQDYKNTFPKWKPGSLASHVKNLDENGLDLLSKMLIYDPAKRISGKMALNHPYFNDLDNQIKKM
Cyclin-dependent kinase 1/cyclin B1 (Homo sapiens), sequence (P14635 whole entry, looked up): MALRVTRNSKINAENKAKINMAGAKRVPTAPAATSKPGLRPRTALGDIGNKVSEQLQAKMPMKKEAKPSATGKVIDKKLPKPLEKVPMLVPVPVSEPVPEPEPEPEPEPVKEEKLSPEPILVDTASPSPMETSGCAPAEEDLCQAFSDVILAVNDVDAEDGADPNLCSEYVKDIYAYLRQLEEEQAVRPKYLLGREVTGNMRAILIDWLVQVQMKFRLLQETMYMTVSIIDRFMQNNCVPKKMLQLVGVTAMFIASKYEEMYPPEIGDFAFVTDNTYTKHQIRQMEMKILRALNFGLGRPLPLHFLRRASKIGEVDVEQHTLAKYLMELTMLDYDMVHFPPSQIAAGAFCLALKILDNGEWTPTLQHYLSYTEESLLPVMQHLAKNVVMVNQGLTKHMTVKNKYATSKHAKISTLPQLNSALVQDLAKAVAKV
Receptor tyrosine-protein kinase erbB-4 (Homo sapiens), sequence (Q15303 whole entry): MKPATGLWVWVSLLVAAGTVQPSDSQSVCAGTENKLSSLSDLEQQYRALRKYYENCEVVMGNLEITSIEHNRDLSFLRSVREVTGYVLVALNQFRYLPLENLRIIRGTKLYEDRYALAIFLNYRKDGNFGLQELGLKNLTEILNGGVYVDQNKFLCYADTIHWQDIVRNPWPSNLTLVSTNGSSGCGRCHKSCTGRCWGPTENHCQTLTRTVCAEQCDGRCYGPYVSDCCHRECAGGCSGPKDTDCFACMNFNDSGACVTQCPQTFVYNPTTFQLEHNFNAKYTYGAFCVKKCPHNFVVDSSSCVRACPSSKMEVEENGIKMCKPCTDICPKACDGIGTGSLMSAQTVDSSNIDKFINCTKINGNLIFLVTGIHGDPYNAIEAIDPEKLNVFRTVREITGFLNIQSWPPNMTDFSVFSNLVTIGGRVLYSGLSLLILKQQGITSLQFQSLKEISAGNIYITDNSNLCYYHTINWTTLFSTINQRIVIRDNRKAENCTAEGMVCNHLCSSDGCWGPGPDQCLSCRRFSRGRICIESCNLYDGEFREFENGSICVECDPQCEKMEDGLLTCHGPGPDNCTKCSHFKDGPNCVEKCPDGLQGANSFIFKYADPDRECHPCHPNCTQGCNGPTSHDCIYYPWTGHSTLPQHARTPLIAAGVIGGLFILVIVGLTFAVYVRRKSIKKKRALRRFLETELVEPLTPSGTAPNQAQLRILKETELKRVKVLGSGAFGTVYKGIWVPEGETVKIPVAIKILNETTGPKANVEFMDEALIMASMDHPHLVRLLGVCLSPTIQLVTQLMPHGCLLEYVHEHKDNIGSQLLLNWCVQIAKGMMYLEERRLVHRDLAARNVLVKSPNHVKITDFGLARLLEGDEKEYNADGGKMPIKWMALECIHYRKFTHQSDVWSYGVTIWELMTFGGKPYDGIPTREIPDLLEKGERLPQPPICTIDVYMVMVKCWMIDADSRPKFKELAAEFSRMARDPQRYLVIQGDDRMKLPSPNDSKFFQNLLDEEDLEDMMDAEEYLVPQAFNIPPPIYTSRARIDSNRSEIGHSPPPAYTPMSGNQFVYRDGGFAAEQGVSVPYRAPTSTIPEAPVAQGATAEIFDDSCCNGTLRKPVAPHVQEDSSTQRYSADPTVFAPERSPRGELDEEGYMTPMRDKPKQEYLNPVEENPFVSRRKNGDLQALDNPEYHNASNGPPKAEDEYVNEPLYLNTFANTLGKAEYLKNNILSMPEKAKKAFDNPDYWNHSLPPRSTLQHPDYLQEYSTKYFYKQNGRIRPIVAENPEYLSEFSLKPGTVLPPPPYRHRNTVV

SMILES: C=CC(=O)Nc1cc(Nc2nccc(-c3cn4c5c(cccc35)CCC4)n2)c(OC)cc1N(C)CCN(C)C
- inhibition [1]: 117%
- inhibition [2]: 10%
- AUC(0-t) at 24 h [3]: 995 ng·h/mL
- inhibition [4]: 21%
- inhibition [5]: -6%
- inhibition [6]: 7%
- inhibition [7]: 7%
- inhibition [8]: 52%
- T/C (NCI-H1975 [9]): 12.1%
- T/C (NCI-H1975 [10]): 25.7%
- inhibition [11]: 5%
- inhibition [12]: 0%
- IC50 [13]: 8.46 µM
- inhibition [14]: 1%
- CLint scaled [15]: 63.4 mL/min/kg
- inhibition [16]: 78%
- inhibition in vivo at 5 mg/kg (NCI-H1975 [17]): 46.8%
- bioavailability [18]: 52.4%
- half-life [19]: 270 min
- half-life [20]: 28.9 min
- Activity (Mus musculus): Non-Toxic
- IC50 (NCI-H1975 [21]): 0.103 µM
- inhibition [22]: 4%
- inhibition [23]: 1%
- half-life [24]: > 180 min
- inhibition [25]: 5%
- inhibition [26]: -2%
- half-life [27]: 46.2 min
- inhibition [28]: 42%

— ChEMBL document CHEMBL4052618, “Design, synthesis, SAR discussion, in vitro and in vivo evaluation of novel selective EGFR modulator to inhibit L858R/T790M double mutants” (Eur J Med Chem, 2017)
